# CRFBP-R2 block = blocks CRF-induced signaling of the CRF-BP/CRF-R2 complex; HEK293 CRF-R2/CRF-BP, CRF-induced calcium fluorescence; 350,000 compounds, 0.59% hits; AID 588475; inhibition, % at 11.8 µM;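 active means inhibition of the ligand-induced calcium signal above about 50% at the single tested concentration, limit read from the data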
# CendR NRP1 mod = modulators of CendR peptide binding to human neuropilin-1; FAM-RPARPAR peptide binding to NRP-1, fluorescence polarization; inhibition, % at 25 µM; 360,000 compounds, 0.85% hits;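 active means inhibition or corrected inhibition above about 18%, plus a signal ratio from 0.5 to 1.5, limit read from the data, passing the limit was not always enough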
# KLK7 zymogen act = proKLK7 (human) activation, primary screen. P49862. purified proKLK7, EDANS-DABCYL substrate fluorescence; 100% is mature enzyme control, 0% vehicle. activation, % at 7 µM. 370,000 compounds, 0.9% hits. AID 652039;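 active means activation above the mean of all tested compounds plus 3 SD, computed per campaign excluding outliers beyond control limits, cut at about 13% in these data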
# Target sequence (P49862 whole entry, looked up): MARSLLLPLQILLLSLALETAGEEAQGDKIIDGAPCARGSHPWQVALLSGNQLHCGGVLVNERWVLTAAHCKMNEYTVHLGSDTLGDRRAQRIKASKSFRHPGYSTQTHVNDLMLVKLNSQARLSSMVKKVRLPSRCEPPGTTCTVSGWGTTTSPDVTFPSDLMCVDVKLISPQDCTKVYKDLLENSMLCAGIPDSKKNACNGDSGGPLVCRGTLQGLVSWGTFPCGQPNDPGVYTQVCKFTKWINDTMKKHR
# Tn6 DDE FP = disrupts Tn6 cyclic peptide binding to fibrin D-Dimer-E complex | P02675 | inhibition, % at 8.3 µM | 370,000 compounds, 0.21% hits | AID 720509 | Fibrin DD(E) TRITC-Tn6 fluorescence polarization displacement;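 active means inhibition above a per-campaign cutoff: mean of compounds within control limits plus 3 SD, cut at about 15% in these data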
# CRFR2-BP ag = CRF-BP/CRF-R2 complex agonism | HEK293 CRF-R2/CRF-BP, calcium dye fluorescence (FLIPR); percent of saturating CRF peptide response | activation, % at 13.2 µM | 350,000 compounds, 0.46% hits;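 active means activation of at least 50%, plus an integration ratio under a set limit after plate pattern correction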
# Tn7 DDE FP = DD(E)-Tn7 binding inhibition, primary FP screen | P02675 | FP displacement of FITC-Tn7 peptide from fibrin DD(E); 0% = median of compound wells per plate | inhibition, % at 8.3 µM | 370,000 compounds, 0.13% hits | AID 720508;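 active means inhibition above the mean of compounds falling within the control limits plus 3 SD of them, cut at about 14% in these data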
#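 Assay system: Fibrin-DD(E) protein isolated from polymerized human fibrin clots; read-out basis: percent inhibition; medium: Tris/NaCl/CaCl2 buffer, pH 7.8; signal: FP measurement; incubation: 10 min plus 3 h, room temperature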
# Hits are given with their value; 0 = inactive; - = no result shown. Compounds with a hit are over-represented: about 2.9% of the library has one in this group of screens.
SMILES,CRFBP-R2 block,CendR NRP1 mod,KLK7 zymogen act,Tn6 DDE FP,CRFR2-BP ag,Tn7 DDE FP
Cc1ccc(-n2c(SCC(=O)Nc3ccccc3-c3ccccc3)nnc2-c2ccccc2)cc1,-,-,0,0,-,0
COC(=O)c1ccc2nc(C3CCCCC3)c(Cc3ccccc3OC)n2c1,-,-,0,0,-,0
CCn1cc(C=C2C(=O)c3ccccc3C2=O)c2ccccc21,0,0,0,0,196,0
c1ccc(-c2cnn3c(-c4ccccc4)c(-c4ccccc4)nc3n2)cc1,0,0,0,0,219.5,0
CN1CC=C2C(C#N)=C(N)C(C#N)(C#N)C(CCc3ccccc3)C2C1 (stereo not drawn),0,0,-,-,59,-
O=C1c2oc3ccccc3c(=O)c2C(c2cccnc2)N1CCCN1CCOCC1 (stereo not drawn),0,36,0,0,0,0
CN(C(=O)c1cccc(NC(=O)Cc2ccc(NC(=O)C3CCN(C(=O)CCc4ccccc4)CC3)cc2)c1)C1CCCC1,-,-,0,0,-,0
CC(C)=CCC/C(C)=C/CNC(=O)CC1C[C@H](C(=O)N(C(C)C)C(C)C)[C@@]2(C)c3[nH]c4ccccc4c3CCN2C1=O (stereo partly drawn),0,0,0,0,0,0
CC1(C)CC(=O)C2=C(C1)N(Cc1ccco1)C(=O)C2(NC(=O)c1cccnc1)C(F)(F)F (stereo not drawn),0,0,0,0,0,0
CCOC(=O)/C(=C\c1ccc(N2CCC(c3ccccc3)=N2)cc1)C(C)=O,0,0,0,0,99.2,0
CS(=O)(=O)Nc1nc2n(n1)C(c1ccccc1)C=C(c1ccc(Br)cc1)N2 (stereo not drawn),0,0,-,-,139.1,-
c1cc(-c2ccc3c(c2)CCO3)n2cnnc2c1,-,0,0,0,-,0
c1ccc(Cn2nnnc2C(c2ccccc2)N2CCN(c3nc4ccccc4s3)CC2)cc1 (stereo not drawn),0,0,0,0,0,0
COC(=O)CCC(=O)OC1(C)C(=O)C=C2C=C(C3CC3)N(C3CC3)C=C2C1=O (stereo not drawn),0,0,0,0,0,0
COc1ccc(Oc2nccc(-c3ccccc3)c2C#N)cc1,71,0,0,0,0,0
O=S(=O)(NC1CCCCCCC1)c1ccc(F)cc1,0,0,0,0,0,0
CCN1CCN(Cc2ccc(NC(=O)c3cc(NC(=O)C(=O)c4c[nH]c5ccccc45)cc(OC)c3)cc2C(F)(F)F)CC1,0,0,0,44,0,0
CN(C)c1ccc(/C=C(/C#N)C(=O)NCc2ccccc2)o1,0,0,0,0,108,0
CN(C)C(=O)CN1c2cccc3cccc(c23)S1(=O)=O,0,0,0,0,0,0
CC(C)CNC(=O)OCc1cn(Cc2cccc(F)c2)nn1,-,-,0,0,-,0
Cc1n[nH]c(C)c1N1C(=O)c2cccc3c(N4CCCCCC4)ccc(c23)C1=O,0,0,0,0,399.5,0
Cc1ccc([C@H]2C(C(=O)O)=CC[C@@H](c3ccc(Cl)cc3)N2S(=O)(=O)c2ccc(C)cc2)cc1,66,0,0,0,0,0
COc1ccccc1C(=O)NCCCNC(=O)c1cccnc1,0,33,0,0,0,0
CC1Sc2ccc(S(=O)(=O)N3CCC(C(=O)NCC(C)c4ccccc4)CC3)cc2NC1=O (stereo not drawn),52.6,0,0,0,0,0
COC(=O)[C@]12C[C@H](CC(=O)N3CCC(c4ccccc4)CC3)C(=O)N(Cc3cccc4ccccc34)C1=C[C@H](COCc1ccccc1)O[C@@H]2C,-,-,0,0,-,0
SMILES,CRFBP-R2 block,CendR NRP1 mod,KLK7 zymogen act,Tn6 DDE FP,CRFR2-BP ag,Tn7 DDE FP
CCOc1ccccc1N1CCN(C(=O)c2cccc(-c3ccc(O)cc3)c2)CC1,0,0,0,0,0,0
O=C(C[n+]1ccccc1)N/N=C/c1ccccc1Cl,0,26.4,0,0,0,0
Cc1ccc(S(=O)(=O)N2CCCCC2)cc1NC(=O)CSCC(=O)O,0,59,0,0,0,0
COC(=O)c1c(C(=O)OC)c(-c2ccc(Cl)c(Cl)c2)n2c1CCC2,0,23,-,-,0,-
O=C(Nc1ccc(C(=O)O)cc1)Nc1cccc2ccccc12,0,0,0,0,0,0
COc1ccc(C2CC(c3ccccc3F)=NN2c2ccc(S(N)(=O)=O)cc2)cc1 (stereo not drawn),0,0,0,0,0,0
Cc1ccccc1-n1c(CSC(=N)N)nc2ccccc2c1=O,51.9,0,0,0,0,0
COc1ccc(/C=C/C(=O)NCCSCc2ccco2)cc1OC,66,0,0,0,0,0
CC(C)n1nnnc1C1(C)CSCC(=O)N1Cc1cccc(F)c1 (stereo not drawn),-,-,0,0,-,0
CC1(Cc2ccc(F)c(Cl)c2)C(=O)Nc2c(Cl)cccc21 (stereo not drawn),-,25,0,0,-,0
COc1ccc(-c2cc(C(=O)N(C3CCCCC3)C3CCCCC3)no2)cc1,-,-,0,0,-,0
CCCCCCCCN1[C@@H](CC(=O)O)c2ccc(C(F)(F)F)cc2S1(=O)=O,0,28,0,0,0,0
CCOC(=O)C[C@H]1c2cc(C(F)(F)F)ccc2S(=O)(=O)N1Cc1ccccc1,0,26,0,0,0,0
CC1CCCCN1Cc1c(O)ccc2c(=O)c(-c3nc4ccccc4s3)coc12 (stereo not drawn),0,0,0,0,0,0
COc1ccc(N2CCN(CCCNC(=O)CN3CCN(Cc4ccccc4C)C3=O)CC2)cc1,56,0,0,0,0,0
COc1ccc(/C=C2\CCC/C(=C\c3ccc(OC)c(OC)c3OC)C2=O)c(OC)c1OC,69.2,0,0,0,0,0
CCOC(=O)NN=C1c2ccccc2-c2ccccc21,0,0,0,0,0,0
CN(CCOC(=O)c1cc2ccccc2o1)C1CN(Cc2cn(Cc3ccccc3C(F)(F)F)nn2)S(=O)(=O)C1 (stereo not drawn),-,-,0,0,-,0
O=c1c(O)c(-c2cccs2)oc2ccc(Cl)cc12,0,0,0,0,266.9,0
O=C(Cc1ccc(F)cc1)N1CCN=C1SCc1ccc([N+](=O)[O-])cc1,0,22,0,0,0,0
c1ccc(OCCCN2CCCC2)cc1,0,23.0,0,0,0,0
N#C/C(=C\c1ccc(N2CCOCC2)o1)c1nc2ccccc2[nH]1,0,0,0,0,95,0
O=c1c(O)c(-c2cccs2)oc2ccccc12,0,0,0,0,107.7,0
Nc1cc(S(=O)(=O)N2CCOCC2)ccc1Oc1ccc(F)cc1,0,28,0,0,0,0
O=C(NCCN1CCc2ccccc2C1)Nc1ccc([N+](=O)[O-])cc1,0,0,0,0,0,15
Cc1cc(NC(=O)Cc2ccccc2)ccc1NC(=O)c1cccs1,57,0,0,0,0,0
COCc1[nH]nc2c1C(c1cccc(C(F)(F)F)c1)N(c1ccc(OC)cc1)C2=O (stereo not drawn),-,-,0,0,-,0
C=CCN1C(C(=O)OC)CN(Cc2cn(CCC3OCCO3)nn2)CCS1(=O)=O (stereo not drawn),-,-,0,0,-,0

# Screening results deposited in PubChem by several laboratories.
